High-throughput results: PubChem, several laboratories
NSD2 HMT inh = inhibitors of human histone methyltransferase NSD2 | O96028 | NSD2 peptide methylation, AlphaScreen, 120 min | inhibition, % at 12.5 µM | 310,000 compounds, 0.54% hits; in the data active = inhibition above about 50%
Target sequence (O96028 whole entry, looked up): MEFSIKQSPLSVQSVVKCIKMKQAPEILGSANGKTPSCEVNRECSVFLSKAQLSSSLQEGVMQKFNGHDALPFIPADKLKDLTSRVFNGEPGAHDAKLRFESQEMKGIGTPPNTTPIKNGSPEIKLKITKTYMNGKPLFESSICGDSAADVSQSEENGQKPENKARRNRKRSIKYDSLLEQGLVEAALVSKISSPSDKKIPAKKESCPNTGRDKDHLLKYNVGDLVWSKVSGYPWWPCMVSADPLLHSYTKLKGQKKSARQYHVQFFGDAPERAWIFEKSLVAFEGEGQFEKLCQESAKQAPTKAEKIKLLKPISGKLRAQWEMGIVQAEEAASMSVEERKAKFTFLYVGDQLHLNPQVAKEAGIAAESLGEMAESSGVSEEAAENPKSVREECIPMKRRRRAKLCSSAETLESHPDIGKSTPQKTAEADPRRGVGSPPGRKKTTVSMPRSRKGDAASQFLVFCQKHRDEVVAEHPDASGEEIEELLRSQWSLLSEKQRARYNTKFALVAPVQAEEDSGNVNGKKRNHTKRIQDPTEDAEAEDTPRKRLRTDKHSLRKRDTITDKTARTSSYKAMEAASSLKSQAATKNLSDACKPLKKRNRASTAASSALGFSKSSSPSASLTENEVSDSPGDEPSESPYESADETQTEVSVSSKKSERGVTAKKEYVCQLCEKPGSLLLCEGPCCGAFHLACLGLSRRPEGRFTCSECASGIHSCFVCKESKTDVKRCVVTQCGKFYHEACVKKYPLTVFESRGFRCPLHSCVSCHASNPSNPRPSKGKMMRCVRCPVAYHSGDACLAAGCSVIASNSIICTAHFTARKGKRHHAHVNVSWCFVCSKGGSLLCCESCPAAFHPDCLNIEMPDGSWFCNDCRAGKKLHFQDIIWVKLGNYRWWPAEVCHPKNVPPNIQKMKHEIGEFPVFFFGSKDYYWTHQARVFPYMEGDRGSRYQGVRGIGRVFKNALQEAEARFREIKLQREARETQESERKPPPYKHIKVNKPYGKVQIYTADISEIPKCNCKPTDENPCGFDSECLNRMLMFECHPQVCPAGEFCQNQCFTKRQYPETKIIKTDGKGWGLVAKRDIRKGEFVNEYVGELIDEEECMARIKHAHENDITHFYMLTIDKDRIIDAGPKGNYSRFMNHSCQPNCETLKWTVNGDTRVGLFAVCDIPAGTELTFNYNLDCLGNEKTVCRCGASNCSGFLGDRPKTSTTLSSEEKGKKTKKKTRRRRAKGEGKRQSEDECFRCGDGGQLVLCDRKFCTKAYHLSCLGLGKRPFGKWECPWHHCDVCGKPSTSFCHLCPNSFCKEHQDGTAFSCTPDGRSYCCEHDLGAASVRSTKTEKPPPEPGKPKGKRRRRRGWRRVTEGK
UHRF1 MBD2 ctr = UHRF1 methyl-DNA binding inhibition; UHRF1 binding to methylated oligo, TR-FRET; inhibition, % at 4.4 µM; 370,000 compounds, 0.75% hits; in the data active = inhibition above about 21%;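 note: UHRF1 SRA domain binding a hemimethylated CpG hairpin DNA probe; 0% = median of test compound wells and 100% = reference inhibitor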
MBD2 DNA inh = inhibitors of human MBD2 binding to methylated oligonucleotide; TR-FRET; AID 686964; Q9UBB5; inhibition, % at 4.4 µM; 370,000 compounds, 0.31% hits; in the data active = inhibition above about 13%
CASP6 VEID inh = blocks human caspase-6 cleavage activity; 350,000 compounds, 0.53% hits; purified caspase-6, Z-VEID-R110 cleavage fluorescence; P55212; AID 686996; inhibition, % at 12.5 µM;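 active = mean inhibition across replicates at least about 35%, with every replicate also reaching that limit, limit read from the data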;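 note: 0% = median of neutral control wells and 100% = no fluorescence left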
TDP2 absorb = TDP2 (human) inhibition, absorbance primary screen. 370,000 compounds, 0.34% hits. AID 720702. recombinant TDP2, T5PNP hydrolysis, p-nitrophenol absorbance 415 nm. O95551. inhibition, % at 12.8 µM;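 active = inhibition above the mean of all tested compounds plus 3 SD, set per campaign, cut at about 25% in these data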;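 note: 0% = DMSO with enzyme and 100% = buffer with substrate but no TDP2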
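System – recombinant human TDP2 · Quantity – TDP2 enzyme at 120 nM final · Doses – single concentration, 12.8 µM nominal, with 1% DMSO · Incubation – 2 h at 37 °C · Measured by – epi absorbance of p-nitrophenol freed from T5PNP by hydrolysis · Read-out – % inhibition relative to enzyme-containing and enzyme-free wells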
LEDGF integ inh = blocks HIV-1 LEDGF/p75-dependent DNA integration; TR-FRET IN-LEDGF/p75 DNA integration, Eu/Cy5; inhibition, % at 3.7 µM; 370,000 compounds, 0.64% hits; AID 743269;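 active = inhibition above the screen-wide mean plus 3 SD, cut at about 13% in these data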;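 note: signal is the Cy5 over europium emission ratio at 671 and 618 nm; 0% = plate median of compound wells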
Numbers without * were called inactive; / = no result given. In the library only some 1.8% were active in any assay of this set; here they are far more common.

SMILES	NSD2 HMT inh	UHRF1 MBD2 ctr	MBD2 DNA inh	CASP6 VEID inh	TDP2 absorb	LEDGF integ inh
CN(C)C(=O)c1cn(N(C)c2ncc(C(F)(F)F)cc2Cl)c(=O)c2ccccc12	2	1	-2	/	3	1
O=C(CCNC(=O)c1ccccc1Cl)NNC(=O)c1ccccc1O	3	34*	3	-8	-12	-11
CCCCNC(=O)N1CCC(CCC(=O)N(C)Cc2ccccc2)CC1	-4	-1	-2	-1	0	3
COC(CNC(=O)c1ccc2c3c(onc13)-c1ccccc1C2=O)OC	/	-1	-7	50*	4	2
O=C1O[C@H](c2ccccc2)[C@H](c2ccccc2)N2[C@H]1[C@@H](C(=O)N1CCCCCCC1)[C@]1(C(=O)Nc3ccc(C#CC4=CCCCC4)cc31)[C@H]2c1ccccc1OCCO	/	/	/	-1	/	/
C[C@H]1CCCCO[C@H](CN(C)C(=O)Nc2ccc(C(F)(F)F)cc2)[C@@H](C)CN([C@@H](C)CO)C(=O)c2cc(NC(=O)Nc3ccccc3)ccc2O1	/	/	/	1	/	/
O=C(CCN1C(=O)c2cccc3cccc(c23)C1=O)NCc1cccnc1	0	25*	-4	-1	-3	0
CC1(c2nnnn2Cc2ccccc2)CCC(=O)N1CCc1ccc(O)cc1 (centres undefined)	/	24*	6	1	3	-2
O=C(O)C1C2C=CC(C2)C1C(=O)NCc1ccccc1F (centres undefined)	0	0	-3	-2	-10	-1
CCOC1=C2CN(S(=O)(=O)c3ccc(C)cc3)[C@H](c3ccccc3)C[C@@H]2N(S(C)(=O)=O)[C@H](c2ccccc2)C1	/	28*	-5	-3	8	1
CO[C@@H]1CN(C)C(=O)c2cc(NC(=O)C3CCCC3)ccc2OC[C@@H](C)N(S(=O)(=O)c2ccc(Cl)cc2)C[C@H]1C	/	/	/	-4	/	/
CC(=O)Nc1ccc(S(=O)(=O)NCCSCc2cccc(Cl)c2)cc1	-1	4	-2	5	-10	4
COC(=O)c1c(NC(=O)C2CCCCC2)sc2c1CCN(C(C)C)C2	/	3	4	-1	1	-2
[S-]C(=Nc1ccc(Cl)cc1)N[n+]1ccccc1	0	58*	-2	/	9	-1
O=C(NN1C(=O)C2CC=C(Cl)CC2C1=O)c1ccncc1 (centres undefined)	22	6	-1	47*	-6	4
OCC[C@@H]1C[C@H](O)[C@@H](O)[C@@]2(OCc3cc(C(F)(F)F)ccc32)O1	/	22*	5	-1	-11	8
O=C(N/N=C/c1cc(Br)c(O)c(Br)c1O)c1cccnc1	17	-4	-6	40*	-7	-1
COc1cccc(S(=O)(=O)N[C@@H]2CC[C@H](CCn3cc(-c4ccccc4OC)nn3)O[C@H]2CO)c1	/	/	/	1	/	/
CCNC(=O)C[C@H]1CC[C@@H]2[C@H](COc3ccc(NC(=O)C4CCOCC4)cc3C(=O)N2C)O1	/	/	/	-1	/	/
O=C1CCC(C(=O)N(c2ccccc2)C2(C(=O)NC3CCCCC3)CCCCC2)N1 (centres undefined)	-1	-4	-5	/	10	1
O=c1c(OC2OC(CO)C(O)C(O)C2O)c(-c2ccc(O)c(O)c2)oc2cc(O)cc(O)c12 (centres undefined)	/	-4	-5	16	-5	70*
O=C(CNCC1CCCO1)N1CCCc2ccccc21 (centres undefined)	0	-2	1	0	15	3
Cc1ccc(N2C(=O)Cc3ccccc3C2=O)cc1	-5	-4	0	50*	-5	-2
CCOc1ccc(C(=O)NC(=S)N(Cc2ccccc2)Cc2ccccc2)cc1	-1	-3	-3	-1	-8	10
CCCNC(=O)C[C@@H]1CC[C@H]2[C@H](COc3ccc(NC(=O)Nc4c(C)noc4C)cc3C(=O)N2C)O1	/	/	/	0	/	/
SMILES	NSD2 HMT inh	UHRF1 MBD2 ctr	MBD2 DNA inh	CASP6 VEID inh	TDP2 absorb	LEDGF integ inh
Cc1cc(C(=O)N/N=C/c2ccc(Br)o2)n[nH]1	2	-5	2	16	11	2
O=C(NCCCN1CCCC1)c1ccc2c(c1)N(Cc1ccccc1F)C(=O)c1ccccc1S2=O (centres undefined)	8	2	-8	-18	-3	-3
O=C(NCC[C@H]1CC[C@@H](NC(=O)C2CCCC2)[C@H](CO)O1)Nc1ccc(Cl)cc1	/	/	/	-198	/	/
CCC(=O)N(C)C[C@@H]1Oc2ncc(-c3ccccc3C)cc2C(=O)N([C@H](C)CO)C[C@H]1C	/	/	/	1	/	/
CCC(C(=O)NCC1CCCO1)N(C(=O)CNS(=O)(=O)c1ccccc1)c1ccc(F)cc1 (centres undefined)	-2	11	8	0	-1	89*
COc1ccc(C2/C(=C(/O)c3ccc(C)cc3)C(=O)C(=O)N2CC2CCCO2)cc1OC (centres undefined)	0	22*	6	-2	0	1
